# Measurements: ChEMBL document CHEMBL4689842, “EUbOPEN Chemogenomics Library wave 1” (2021)
# Tested on: Fibroblast
# Assay: Multiplex assay against human fibroblast
# Assay type: toxicity, cell-based
# In short: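 On a CQ1 microscope at 37°C and 5% CO2, live cells were imaged after compound addition. They had been stained at seeding with Hoechst33342, BioTracker Green Microtubule Cytoskeleton Dye, MitoTracker Red and Annexin V Alexa Fluor 680. CellPathfinder machine-learning gating assigned cells to Hoechst high-intensity objects or normal cells, normal cells to healthy, pyknosed or fragmented nuclei, and pyknosed cells to mitotic or apoptotic. Tubulin, mitochondrial-mass and membrane-permeability phenotypes are per cents of healthy-nucleus cells.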
# [1] = 12 h, 1 µM, compound concentration 1 uM, replicate 1
# [2] = 12 h, 1 µM, compound concentration 1 uM, replicate 2
# [3] = 12 h, 10 µM, compound concentration 10 uM, replicate 1
# [4] = 12 h, 10 µM, compound concentration 10 uM, replicate 2
# [5] = 24 h, 1 µM, compound concentration 1 uM, replicate 1
# [6] = 24 h, 1 µM, compound concentration 1 uM, replicate 2
# [7] = 24 h, 10 µM, compound concentration 10 uM, replicate 1
# [8] = 24 h, 10 µM, compound concentration 10 uM, replicate 2
compound,measurement,setting,value
COc1ccc(-c2ccc3c(N4CCOCC4)nc(N4C[C@@H](C)O[C@@H](C)C4)nc3n2)cc1CO [Ku-0063794],Population Apoptotic (%),[1],72%
same,Population Fragmented Nuclei (%),[1],30%
same,Population Healthy Nuclei (%),[1],52%
same,Population Hoechst High Intensity Objects (%),[1],16%
same,Population Membrane Permeable-Phenotype (%),[1],5%
same,Population Mitochondria Different-Phenotype (%),[1],1%
same,Population Mitotic Cells (%),[1],27%
same,Population Normal (%),[1],83%
same,Population Pyknosed Nuclei (%),[1],16%
same,Population Tubulin-Different-Phenotype (%),[1],3%
same,Total Cell Count,[1],281
same,Population Apoptotic (%),[2],33%
same,Population Fragmented Nuclei (%),[2],61%
same,Population Healthy Nuclei (%),[2],30%
same,Population Hoechst High Intensity Objects (%),[2],35%
same,Population Membrane Permeable-Phenotype (%),[2],17%
same,Population Mitochondria Different-Phenotype (%),[2],13%
same,Population Mitotic Cells (%),[2],66%
same,Population Normal (%),[2],64%
same,Population Pyknosed Nuclei (%),[2],8%
same,Population Tubulin-Different-Phenotype (%),[2],17%
same,Total Cell Count,[2],116
same,Population Apoptotic (%),[3],77%
same,Population Fragmented Nuclei (%),[3],72%
same,Population Healthy Nuclei (%),[3],20%
same,Population Hoechst High Intensity Objects (%),[3],63%
same,Population Membrane Permeable-Phenotype (%),[3],14%
same,Population Mitochondria Different-Phenotype (%),[3],3%
same,Population Mitotic Cells (%),[3],22%
same,Population Normal (%),[3],36%
same,Population Pyknosed Nuclei (%),[3],6%
same,Population Tubulin-Different-Phenotype (%),[3],7%
same,Total Cell Count,[3],736
same,Population Apoptotic (%),[4],0%
same,Population Fragmented Nuclei (%),[4],82%
same,Population Healthy Nuclei (%),[4],17%
same,Population Hoechst High Intensity Objects (%),[4],66%
same,Population Membrane Permeable-Phenotype (%),[4],42%
same,Population Mitochondria Different-Phenotype (%),[4],42%
same,Population Mitotic Cells (%),[4],0%
same,Population Normal (%),[4],33%
same,Population Pyknosed Nuclei (%),[4],0%
same,Population Tubulin-Different-Phenotype (%),[4],28%
same,Total Cell Count,[4],244
same,Population Apoptotic (%),[5],67%
same,Population Fragmented Nuclei (%),[5],33%
same,Population Healthy Nuclei (%),[5],54%
same,Population Hoechst High Intensity Objects (%),[5],18%
same,Population Membrane Permeable-Phenotype (%),[5],7%
same,Population Mitochondria Different-Phenotype (%),[5],2%
same,Population Mitotic Cells (%),[5],32%
same,Population Normal (%),[5],81%
same,Population Pyknosed Nuclei (%),[5],11%
same,Population Tubulin-Different-Phenotype (%),[5],3%
same,Total Cell Count,[5],290
same,Population Apoptotic (%),[6],80%
same,Population Fragmented Nuclei (%),[6],65%
same,Population Healthy Nuclei (%),[6],28%
same,Population Hoechst High Intensity Objects (%),[6],25%
same,Population Membrane Permeable-Phenotype (%),[6],9%
same,Population Mitochondria Different-Phenotype (%),[6],13%
same,Population Mitotic Cells (%),[6],20%
same,Population Normal (%),[6],74%
same,Population Pyknosed Nuclei (%),[6],6%
same,Population Tubulin-Different-Phenotype (%),[6],13%
same,Total Cell Count,[6],105
same,Population Apoptotic (%),[7],59%
same,Population Fragmented Nuclei (%),[7],72%
same,Population Healthy Nuclei (%),[7],21%
same,Population Hoechst High Intensity Objects (%),[7],58%
same,Population Membrane Permeable-Phenotype (%),[7],10%
same,Population Mitochondria Different-Phenotype (%),[7],0%
same,Population Mitotic Cells (%),[7],40%
same,Population Normal (%),[7],41%
same,Population Pyknosed Nuclei (%),[7],6%
same,Population Tubulin-Different-Phenotype (%),[7],7%
same,Total Cell Count,[7],790
same,Population Apoptotic (%),[8],100%
same,Population Fragmented Nuclei (%),[8],78%
same,Population Healthy Nuclei (%),[8],20%
same,Population Hoechst High Intensity Objects (%),[8],70%
same,Population Membrane Permeable-Phenotype (%),[8],28%
same,Population Mitochondria Different-Phenotype (%),[8],21%
same,Population Mitotic Cells (%),[8],0%
same,Population Normal (%),[8],29%
same,Population Pyknosed Nuclei (%),[8],1%
same,Population Tubulin-Different-Phenotype (%),[8],21%
same,Total Cell Count,[8],241
CN1CCN(C(=O)C(C)(C)c2ccc(C(=O)Nc3cn4cc(-c5cc(C(C)(C)C)cc(C(C)(C)C)c5)ccc4n3)cc2)CC1 [T3-CLK-N],Population Apoptotic (%),[1],84%
same,Population Fragmented Nuclei (%),[1],34%
same,Population Healthy Nuclei (%),[1],52%
same,Population Hoechst High Intensity Objects (%),[1],19%
same,Population Membrane Permeable-Phenotype (%),[1],8%
same,Population Mitochondria Different-Phenotype (%),[1],1%
same,Population Mitotic Cells (%),[1],16%
same,Population Normal (%),[1],80%
same,Population Pyknosed Nuclei (%),[1],13%
same,Population Tubulin-Different-Phenotype (%),[1],3%
same,Total Cell Count,[1],237
same,Population Apoptotic (%),[2],42%
same,Population Fragmented Nuclei (%),[2],44%
same,Population Healthy Nuclei (%),[2],44%
same,Population Hoechst High Intensity Objects (%),[2],26%
same,Population Membrane Permeable-Phenotype (%),[2],14%
same,Population Mitochondria Different-Phenotype (%),[2],11%
same,Population Mitotic Cells (%),[2],57%
same,Population Normal (%),[2],73%
same,Population Pyknosed Nuclei (%),[2],11%
same,Population Tubulin-Different-Phenotype (%),[2],22%
same,Total Cell Count,[2],83
same,Population Apoptotic (%),[3],78%
same,Population Fragmented Nuclei (%),[3],39%
same,Population Healthy Nuclei (%),[3],45%
same,Population Hoechst High Intensity Objects (%),[3],16%
same,Population Membrane Permeable-Phenotype (%),[3],23%
same,Population Mitochondria Different-Phenotype (%),[3],1%
same,Population Mitotic Cells (%),[3],21%
same,Population Normal (%),[3],83%
same,Population Pyknosed Nuclei (%),[3],14%
same,Population Tubulin-Different-Phenotype (%),[3],21%
same,Total Cell Count,[3],260
same,Population Apoptotic (%),[4],50%
same,Population Fragmented Nuclei (%),[4],40%
same,Population Healthy Nuclei (%),[4],30%
same,Population Hoechst High Intensity Objects (%),[4],39%
same,Population Membrane Permeable-Phenotype (%),[4],30%
same,Population Mitochondria Different-Phenotype (%),[4],23%
same,Population Mitotic Cells (%),[4],50%
same,Population Normal (%),[4],60%
same,Population Pyknosed Nuclei (%),[4],28%
same,Population Tubulin-Different-Phenotype (%),[4],23%
same,Total Cell Count,[4],69
same,Population Apoptotic (%),[5],73%
same,Population Fragmented Nuclei (%),[5],31%
same,Population Healthy Nuclei (%),[5],51%
same,Population Hoechst High Intensity Objects (%),[5],16%
same,Population Membrane Permeable-Phenotype (%),[5],9%
same,Population Mitochondria Different-Phenotype (%),[5],2%
same,Population Mitotic Cells (%),[5],26%
same,Population Normal (%),[5],83%
same,Population Pyknosed Nuclei (%),[5],16%
same,Population Tubulin-Different-Phenotype (%),[5],6%
same,Total Cell Count,[5],243
same,Population Apoptotic (%),[6],40%
same,Population Fragmented Nuclei (%),[6],42%
same,Population Healthy Nuclei (%),[6],48%
same,Population Hoechst High Intensity Objects (%),[6],28%
same,Population Membrane Permeable-Phenotype (%),[6],11%
same,Population Mitochondria Different-Phenotype (%),[6],11%
same,Population Mitotic Cells (%),[6],60%
same,Population Normal (%),[6],71%
same,Population Pyknosed Nuclei (%),[6],8%
same,Population Tubulin-Different-Phenotype (%),[6],11%
same,Total Cell Count,[6],78
same,Population Apoptotic (%),[7],82%
same,Population Fragmented Nuclei (%),[7],32%
same,Population Healthy Nuclei (%),[7],54%
same,Population Hoechst High Intensity Objects (%),[7],10%
same,Population Membrane Permeable-Phenotype (%),[7],22%
same,Population Mitochondria Different-Phenotype (%),[7],5%
same,Population Mitotic Cells (%),[7],17%
same,Population Normal (%),[7],89%
same,Population Tubulin-Different-Phenotype (%),[7],30%
same,Total Cell Count,[7],245
same,Population Apoptotic (%),[8],33%
same,Population Fragmented Nuclei (%),[8],55%
same,Population Healthy Nuclei (%),[8],30%
same,Population Hoechst High Intensity Objects (%),[8],38%
same,Population Membrane Permeable-Phenotype (%),[8],38%
same,Population Mitochondria Different-Phenotype (%),[8],15%
same,Population Mitotic Cells (%),[8],66%
same,Population Normal (%),[8],61%
same,Population Pyknosed Nuclei (%),[8],13%
same,Population Tubulin-Different-Phenotype (%),[8],23%
same,Total Cell Count,[8],70
